Legend:
[1] = target: Histamine H1 receptor (Homo sapiens) (UniProt P35367); experiment: Binding affinity to recombinant human histamine H1 receptor at 10 uM after 60 mins by scintillation counting analysis relative to control
[2] = target: 5-hydroxytryptamine receptor 5A (Homo sapiens) (UniProt P47898); experiment: Binding affinity to recombinant human 5-HT5A receptor at 10 uM after 120 mins by scintillation counting analysis relative to control
[3] = target: Histone deacetylase 11 (Homo sapiens) (UniProt Q96DB2); experiment: Binding affinity to recombinant human HDAC11 at 10 uM after 30 mins by fluorescence analysis relative to control
[4] = target: 3',5'-cyclic-AMP phosphodiesterase 4D (Homo sapiens) (UniProt Q08499); experiment: Binding affinity to recombinant human PDE4D2 at 10 uM after 20 mins by scintillation counting analysis relative to control
Caspase-8 (Homo sapiens) = Caspase-8 (Homo sapiens) (UniProt Q14790); experiment: Binding affinity to recombinant human caspase 8 at 10 uM after 45 mins by fluorescence assay relative to control
Homo sapiens [5] = species on record: Homo sapiens; experiment: Binding affinity to sodium channel (unknown origin) at 10 uM relative to control
Salmonella typhimurium = experiment: Mutagenicity in Salmonella typhimurium TA98 in absence of rat liver S9 fraction by Ames test; type: toxicity, organism-based; conditions: salmonella enterica subsp. enterica serovar typhimurium
[6] = target: C-C chemokine receptor type 1 (Homo sapiens) (UniProt P32246); experiment: Binding affinity to recombinant human CCR1 receptor at 10 uM after 120 mins by scintillation counting analysis relative to control
[7] = target: Neuromedin-K receptor (Homo sapiens) (UniProt P29371); experiment: Binding affinity to recombinant human NK3 receptor at 10 uM after 120 mins by scintillation counting analysis relative to control
[8] = target: Neurotensin receptor type 1 (Homo sapiens) (UniProt P30989); experiment: Binding affinity to recombinant human NT1 receptor at 10 uM after 60 mins by scintillation counting analysis relative to control
COS-7 = experiment: Cytotoxicity against African green monkey COS7 cells assessed as cell death after 2 days by MTT assay; type: cell-based; conditions: chlorocebus aethiops, cos-7, 48 h
[9] = target: NAD-dependent protein deacetylase sirtuin-2 (Homo sapiens) (UniProt Q8IXJ6); experiment: Binding affinity to surtuin-2 (unknown origin) at 10 uM by relative to control
[10] = target: Prostaglandin E2 receptor EP2 subtype (Homo sapiens) (UniProt P43116); experiment: Binding affinity to recombinant human EP2 receptor at 10 uM after 120 mins by scintillation counting analysis relative to control
[11] = target: Beta-1 adrenergic receptor (Homo sapiens) (UniProt P08588); experiment: Binding affinity to recombinant human beta1 receptor at 10 uM after 60 mins by scintillation counting analysis relative to control
[12] = target: Muscarinic acetylcholine receptor M3 (Homo sapiens) (UniProt P20309); experiment: Binding affinity to recombinant human muscarinic M3 receptor at 10 uM after 60 mins by scintillation counting analysis relative to control
[13] = target: Translocator protein (Homo sapiens) (UniProt P30536); experiment: Binding affinity to peripheral-type benzodiazepine receptor (unknown origin) at 10 uM relative to control
[14] = target: 5-hydroxytryptamine receptor 2C (Homo sapiens) (UniProt P28335); experiment: Binding affinity to recombinant human 5-HT2C receptor at 10 uM after 60 mins by scintillation counting analysis relative to control
[15] = target: Adrenergic receptor alpha-1 (Rattus norvegicus) (UniProt P15823+P23944+P43140); experiment: Binding affinity to rat alpha1 receptor at 10 uM after 60 mins by scintillation counting analysis relative to control; type: protein assay
Homo sapiens [16] = species on record: Homo sapiens; experiment: Binding affinity to bombesin receptor (unknown origin) at 10 uM relative to control
[17] = target: Stromelysin-1 (Homo sapiens) (UniProt P08254); experiment: Binding affinity to human MMP3 at 10 uM after 30 mins by fluorescence assay relative to control
Homo sapiens [18] = species on record: Homo sapiens; experiment: Binding affinity to P2X receptor (unknown origin) at 10 uM relative to control
[19] = target: Somatostatin receptor (Homo sapiens) (UniProt P35346+P30874+P31391+P30872+P32745); experiment: Binding affinity to somatostatin receptor (unknown origin) at 10 uM relative to control; type: protein assay
[20] = target: Neuropeptide Y receptor type 1 (Homo sapiens) (UniProt P25929); experiment: Binding affinity to human Y1 receptor at 10 uM after 120 mins by scintillation counting analysis relative to control
[21] = target: D(2) dopamine receptor (Homo sapiens) (UniProt P14416); experiment: Binding affinity to recombinant human dopamine receptor D2S at 10 uM after 60 mins by scintillation counting analysis relative to control
Homo sapiens [22] = species on record: Homo sapiens; experiment: Binding affinity to recombinant human dopamine receptor D4.4 at 10 uM after 60 mins by scintillation counting analysis relative to control
[23] = target: Secretory phospholipase A2 receptor (Homo sapiens) (UniProt Q13018); experiment: Binding affinity to recombinant human sPLA2 receptor at 10 uM after 20 mins by spectrophotometric analysis relative to control
[24] = target: Disintegrin and metalloproteinase domain-containing protein 17 (Homo sapiens) (UniProt P78536); experiment: Binding affinity to recombinant human TACE at 10 uM after 5 mins by fluorescence assay relative to control
[25] = target: Neprilysin (Homo sapiens) (UniProt P08473); experiment: Binding affinity to neutral endopeptidase (unknown origin) at 10 uM by relative to control
[26] = target: Prostaglandin G/H synthase 1 (Homo sapiens) (UniProt P23219); experiment: Binding affinity to recombinant human COX1 at 10 uM after 3 mins by fluorescence assay relative to control
[27] = target: Voltage-gated inwardly rectifying potassium channel KCNH2 (Homo sapiens, UniProt Q12809); experiment: Displacement of [3H]-astemizole from human ERG up to 10 uM
In short: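 hERG channel binding assay run by a contract lab; compound tested up to 10 μM.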

[28] = target: Peroxisome proliferator-activated receptor gamma (Homo sapiens) (UniProt P37231); experiment: Binding affinity to recombinant human PPARgamma receptor at 10 uM after 120 mins by scintillation counting analysis relative to control
[29] = target: D(1B) dopamine receptor (Homo sapiens) (UniProt P21918); experiment: Binding affinity to recombinant human dopamine receptor D5 at 10 uM after 60 mins by scintillation counting analysis relative to control
[30] = target: Endothelin-1 receptor (Homo sapiens) (UniProt P25101); experiment: Binding affinity to recombinant human ETA receptor at 10 uM after 120 mins by scintillation counting analysis relative to control
Homo sapiens [31] = species on record: Homo sapiens; experiment: Binding affinity to chloride channel (unknown origin) at 10 uM relative to control
[32] = target: Substance-K receptor (Homo sapiens) (UniProt P21452); experiment: Binding affinity to recombinant human NK2 receptor at 10 uM after 60 mins by scintillation counting analysis relative to control
[33] = target: Tyrosine-protein phosphatase non-receptor type 1 (Homo sapiens) (UniProt P18031); experiment: Binding affinity to recombinant human phosphatase 1B at 10 uM after 30 mins by fluorescence assay relative to control
Chain of Tyrosine-protein phosphatase non-receptor type 1 (Homo sapiens) (P18031 whole entry): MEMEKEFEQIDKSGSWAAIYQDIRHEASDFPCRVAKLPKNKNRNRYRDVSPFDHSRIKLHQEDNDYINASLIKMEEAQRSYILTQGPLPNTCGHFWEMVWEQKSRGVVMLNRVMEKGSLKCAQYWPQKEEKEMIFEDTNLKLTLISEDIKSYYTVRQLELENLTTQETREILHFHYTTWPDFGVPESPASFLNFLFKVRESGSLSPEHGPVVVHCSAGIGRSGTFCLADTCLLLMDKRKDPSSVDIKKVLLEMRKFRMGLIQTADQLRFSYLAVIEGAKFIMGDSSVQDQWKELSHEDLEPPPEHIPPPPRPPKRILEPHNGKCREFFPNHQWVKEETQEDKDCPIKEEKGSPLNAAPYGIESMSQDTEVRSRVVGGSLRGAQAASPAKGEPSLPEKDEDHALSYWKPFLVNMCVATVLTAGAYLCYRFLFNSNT

Chain of Muscarinic acetylcholine receptor M3 (Homo sapiens) (P20309 whole entry, looked up): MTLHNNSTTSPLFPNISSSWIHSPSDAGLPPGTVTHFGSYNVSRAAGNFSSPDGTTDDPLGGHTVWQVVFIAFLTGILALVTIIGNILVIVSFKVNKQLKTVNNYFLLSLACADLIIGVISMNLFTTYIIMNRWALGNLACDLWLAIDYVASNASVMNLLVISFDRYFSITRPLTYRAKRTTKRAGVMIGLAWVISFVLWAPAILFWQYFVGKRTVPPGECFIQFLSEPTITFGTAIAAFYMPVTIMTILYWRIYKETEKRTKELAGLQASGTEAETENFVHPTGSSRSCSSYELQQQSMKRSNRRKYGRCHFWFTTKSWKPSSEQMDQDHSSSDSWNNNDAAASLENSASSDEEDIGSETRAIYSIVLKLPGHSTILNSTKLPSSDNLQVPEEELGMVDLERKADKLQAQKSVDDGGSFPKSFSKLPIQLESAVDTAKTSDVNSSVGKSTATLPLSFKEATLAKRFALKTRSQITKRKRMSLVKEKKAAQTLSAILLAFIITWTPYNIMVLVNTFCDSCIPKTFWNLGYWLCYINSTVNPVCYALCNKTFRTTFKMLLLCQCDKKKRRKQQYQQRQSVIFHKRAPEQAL
Chain of Neuropeptide Y receptor type 1 (Homo sapiens) (P25929 whole entry): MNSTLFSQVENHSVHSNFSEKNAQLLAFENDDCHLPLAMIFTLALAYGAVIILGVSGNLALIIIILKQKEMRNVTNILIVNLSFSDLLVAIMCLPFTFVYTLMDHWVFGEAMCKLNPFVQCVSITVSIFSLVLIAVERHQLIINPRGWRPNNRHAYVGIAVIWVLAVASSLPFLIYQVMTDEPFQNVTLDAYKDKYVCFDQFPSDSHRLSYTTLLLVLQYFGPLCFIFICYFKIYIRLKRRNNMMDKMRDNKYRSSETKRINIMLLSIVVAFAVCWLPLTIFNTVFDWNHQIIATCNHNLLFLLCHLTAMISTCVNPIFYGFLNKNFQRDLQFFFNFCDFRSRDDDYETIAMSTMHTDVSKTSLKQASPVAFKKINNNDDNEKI
Chain of Prostaglandin E2 receptor EP2 subtype (Homo sapiens) (P43116 whole entry): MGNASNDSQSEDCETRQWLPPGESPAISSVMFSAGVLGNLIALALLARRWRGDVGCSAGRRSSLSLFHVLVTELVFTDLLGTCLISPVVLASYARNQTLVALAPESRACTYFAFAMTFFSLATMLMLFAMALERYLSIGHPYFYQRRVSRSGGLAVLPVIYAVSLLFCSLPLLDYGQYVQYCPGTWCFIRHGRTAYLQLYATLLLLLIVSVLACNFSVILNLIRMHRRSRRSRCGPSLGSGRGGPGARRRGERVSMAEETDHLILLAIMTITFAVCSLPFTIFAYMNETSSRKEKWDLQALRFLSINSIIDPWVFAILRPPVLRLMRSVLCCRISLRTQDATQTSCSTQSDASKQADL
Chain of Peroxisome proliferator-activated receptor gamma (Homo sapiens) (P37231 whole entry): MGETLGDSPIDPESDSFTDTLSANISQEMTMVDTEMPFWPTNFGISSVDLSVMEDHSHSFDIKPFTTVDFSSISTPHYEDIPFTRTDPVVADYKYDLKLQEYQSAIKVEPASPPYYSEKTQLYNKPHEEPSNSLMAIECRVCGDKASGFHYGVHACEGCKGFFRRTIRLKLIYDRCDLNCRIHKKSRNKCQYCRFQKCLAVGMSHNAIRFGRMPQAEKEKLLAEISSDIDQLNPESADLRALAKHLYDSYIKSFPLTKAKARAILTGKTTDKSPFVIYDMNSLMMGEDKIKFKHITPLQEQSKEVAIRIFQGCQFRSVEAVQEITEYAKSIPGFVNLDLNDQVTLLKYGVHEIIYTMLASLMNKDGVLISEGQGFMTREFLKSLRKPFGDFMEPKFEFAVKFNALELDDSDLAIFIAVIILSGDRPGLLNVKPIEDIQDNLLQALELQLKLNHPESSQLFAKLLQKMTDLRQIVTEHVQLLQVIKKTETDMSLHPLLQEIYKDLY
Chain of Translocator protein (Homo sapiens) (P30536 whole entry): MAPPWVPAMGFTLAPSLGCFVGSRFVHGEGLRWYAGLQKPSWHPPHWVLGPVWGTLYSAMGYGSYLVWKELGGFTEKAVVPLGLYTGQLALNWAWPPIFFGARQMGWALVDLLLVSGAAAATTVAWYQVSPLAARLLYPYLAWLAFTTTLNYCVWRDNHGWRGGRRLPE
Chain of 5-hydroxytryptamine receptor 5A (Homo sapiens) (P47898 whole entry): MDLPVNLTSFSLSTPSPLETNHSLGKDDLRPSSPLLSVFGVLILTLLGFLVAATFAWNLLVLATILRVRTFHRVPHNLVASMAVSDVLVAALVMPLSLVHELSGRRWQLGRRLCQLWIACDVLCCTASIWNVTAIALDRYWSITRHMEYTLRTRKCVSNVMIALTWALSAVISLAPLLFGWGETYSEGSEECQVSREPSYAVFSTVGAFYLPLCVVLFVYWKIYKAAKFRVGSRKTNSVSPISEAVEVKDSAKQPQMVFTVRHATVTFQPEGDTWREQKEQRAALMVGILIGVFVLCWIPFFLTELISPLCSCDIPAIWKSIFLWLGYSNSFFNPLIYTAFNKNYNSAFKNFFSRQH
Chain of Neuromedin-K receptor (Homo sapiens) (P29371 whole entry): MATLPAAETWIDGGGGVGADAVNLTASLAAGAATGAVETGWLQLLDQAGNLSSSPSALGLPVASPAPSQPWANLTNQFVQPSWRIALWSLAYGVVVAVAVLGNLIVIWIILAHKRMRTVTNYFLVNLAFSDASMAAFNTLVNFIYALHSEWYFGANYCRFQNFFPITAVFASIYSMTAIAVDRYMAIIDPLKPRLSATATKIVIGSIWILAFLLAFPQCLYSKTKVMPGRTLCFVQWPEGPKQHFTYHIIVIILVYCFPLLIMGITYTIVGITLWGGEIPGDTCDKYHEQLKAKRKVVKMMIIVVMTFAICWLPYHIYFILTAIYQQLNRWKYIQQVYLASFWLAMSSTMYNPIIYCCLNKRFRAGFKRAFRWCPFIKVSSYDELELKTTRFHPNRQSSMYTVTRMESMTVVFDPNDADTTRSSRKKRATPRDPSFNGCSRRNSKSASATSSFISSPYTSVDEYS
Chain of D(2) dopamine receptor (Homo sapiens) (P14416 whole entry): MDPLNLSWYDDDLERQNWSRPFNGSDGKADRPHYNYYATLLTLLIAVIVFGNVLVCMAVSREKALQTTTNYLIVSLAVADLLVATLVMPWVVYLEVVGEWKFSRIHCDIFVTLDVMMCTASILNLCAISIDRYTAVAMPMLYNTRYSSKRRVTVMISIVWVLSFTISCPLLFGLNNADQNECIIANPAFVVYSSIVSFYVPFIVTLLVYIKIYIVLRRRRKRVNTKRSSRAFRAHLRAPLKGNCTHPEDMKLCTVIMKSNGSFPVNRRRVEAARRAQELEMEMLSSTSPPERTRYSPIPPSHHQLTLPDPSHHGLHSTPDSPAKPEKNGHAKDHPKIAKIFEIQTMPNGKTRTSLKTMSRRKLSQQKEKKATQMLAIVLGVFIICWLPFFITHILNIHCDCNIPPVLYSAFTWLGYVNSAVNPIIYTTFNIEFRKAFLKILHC
Chain of Disintegrin and metalloproteinase domain-containing protein 17 (Homo sapiens) (P78536 whole entry, the tested form may be a part): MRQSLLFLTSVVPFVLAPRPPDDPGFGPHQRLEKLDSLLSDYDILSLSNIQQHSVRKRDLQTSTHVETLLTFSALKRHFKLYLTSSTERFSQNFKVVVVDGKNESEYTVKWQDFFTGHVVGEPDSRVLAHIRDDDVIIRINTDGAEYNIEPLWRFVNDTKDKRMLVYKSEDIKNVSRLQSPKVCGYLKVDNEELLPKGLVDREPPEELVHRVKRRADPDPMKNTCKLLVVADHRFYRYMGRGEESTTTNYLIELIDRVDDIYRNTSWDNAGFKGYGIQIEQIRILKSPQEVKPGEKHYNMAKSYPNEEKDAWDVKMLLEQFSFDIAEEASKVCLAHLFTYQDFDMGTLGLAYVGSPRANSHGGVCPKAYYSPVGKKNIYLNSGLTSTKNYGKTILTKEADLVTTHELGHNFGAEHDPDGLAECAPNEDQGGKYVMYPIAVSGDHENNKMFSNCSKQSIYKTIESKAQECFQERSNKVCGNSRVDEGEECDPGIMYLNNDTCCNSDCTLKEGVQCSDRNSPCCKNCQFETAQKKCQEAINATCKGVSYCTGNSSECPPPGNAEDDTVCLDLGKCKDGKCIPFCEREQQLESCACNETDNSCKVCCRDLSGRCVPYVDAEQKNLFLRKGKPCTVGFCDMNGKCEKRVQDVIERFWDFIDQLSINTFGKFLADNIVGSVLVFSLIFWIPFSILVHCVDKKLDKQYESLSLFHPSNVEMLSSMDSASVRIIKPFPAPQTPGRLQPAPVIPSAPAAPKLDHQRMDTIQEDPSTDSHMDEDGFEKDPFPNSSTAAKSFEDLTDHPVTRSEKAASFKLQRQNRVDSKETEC
Chain of Caspase-8 (Homo sapiens) (Q14790 217-374 limits assumed): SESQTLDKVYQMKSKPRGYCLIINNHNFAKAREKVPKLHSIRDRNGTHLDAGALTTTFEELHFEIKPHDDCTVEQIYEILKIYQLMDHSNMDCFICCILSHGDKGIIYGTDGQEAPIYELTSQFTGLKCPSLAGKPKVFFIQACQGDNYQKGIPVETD
Chain of Caspase-8 (Homo sapiens) (Q14790 385-479 limits assumed): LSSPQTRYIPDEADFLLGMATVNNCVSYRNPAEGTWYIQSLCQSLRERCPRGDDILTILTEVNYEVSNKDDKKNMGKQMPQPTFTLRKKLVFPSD

For CCOc1c(Cl)cc(C(=O)Nc2ccc(C(=O)O)c(C)c2)cc1OC(C)C, the Activity [1] was less than 25%, the Activity [2] was less than 25% and the Activity [3] was less than 25%. It also gave an Activity [4] of less than 25%, an Activity (Caspase-8 (Homo sapiens)) of less than 25% and an Activity (Homo sapiens [5]) of less than 25%. For the same compound, the Activity (Salmonella typhimurium) was “Non-Toxic”, the Activity [6] was less than 25% and the Activity [7] was less than 25%. For the same compound, the Activity [8] was less than 25%, the Activity (COS-7) was “Non-Toxic” and the Activity [9] was less than 25%. The Activity [10] was less than 25%, the Activity [11] was less than 25% and the Activity [12] was less than 25%. The Activity [13] was less than 25%, the Activity [14] was less than 25% and the Activity [15] was less than 25%. For the same compound, the Activity (Homo sapiens [16]) was less than 25%, the Activity [17] was less than 25% and the Activity (Homo sapiens [18]) was less than 25%. For the same compound, the Activity [19] was less than 25%, the Activity [20] was less than 25% and the Activity [21] was less than 25%. The Activity (Homo sapiens [22]) was less than 25%, the Activity [23] was less than 25% and the Activity [24] was less than 25%. For the same compound, the Activity [25] was less than 25%, the Activity [26] was less than 25% and the Activity [27] was “Not Active”. For the same compound, the Activity [28] was less than 25%, the Activity [29] was less than 25% and the Activity [30] was less than 25%. The Activity (Homo sapiens [31]) was less than 25%, the Activity [32] was less than 25% and the Activity [33] was less than 25%.

Reference: ChEMBL document CHEMBL4184197 (Bioorg Med Chem, 2018)
